From ChEMBL document CHEMBL2163281, “p-(4-Azipentyl)propofol: a potent photoreactive general anesthetic derivative of propofol” (J Med Chem, 2011)
≈ marks a conversion by molar mass, not a printed value. Calls of active or inactive are those of the source. No cut-off for these calls is given here.

Legend:
Tetronarce californica [1] = assay: Binding affinity to Torpedo californica nACh-delta receptor assessed as photoincorporation at 1.7 uM by SDS-PAGE followed by fluorography analysis in presence of carbamylcholine; details: tested as the 3H-labelled form
Method in brief: (§1)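 Torpedo californica electric-organ nACh receptor-rich membranes at 2 mg/mL in Torpedo saline pH 7.0 with 1 mM oxidized glutathione. Membranes were equilibrated 30 min with 1.7 μM [3H]ligand alone or with 100 μM tetracaine, 100 μM phencyclidine, 300 μM propofol and/or 1 mM carbamylcholine. Samples were UV-irradiated at 365 nm on ice for 30 min. Read-out: 8% SDS-PAGE, fluorography (2 weeks) and scintillation counting of gel bands.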

Tetronarce californica [2] = assay: Binding affinity to Torpedo californica nACh-gamma receptor assessed as photoincorporation at 1.7 uM by SDS-PAGE followed by fluorography analysis in presence of carbamylcholine; details: tested as the 3H-labelled form; method in brief: as §1
Tetronarce californica [3] = assay: Binding affinity to Torpedo californica nACh-beta receptor assessed as photoincorporation at 1.7 uM by SDS-PAGE followed by fluorography analysis in presence of carbamylcholine; details: tested as the 3H-labelled form; method in brief: as §1
Tetronarce californica [4] = assay: Binding affinity to Torpedo californica nACh-delta receptor assessed as photoincorporation at 1.7 uM by SDS-PAGE followed by fluorography analysis in presence of propofol; details: tested as the 3H-labelled form; method in brief: as §1
Tetronarce californica [5] = assay: Binding affinity to Torpedo californica nACh-gamma receptor assessed as photoincorporation at 1.7 uM by SDS-PAGE followed by fluorography analysis in presence of propofol; details: tested as the 3H-labelled form; method in brief: as §1
Tetronarce californica [6] = assay: Binding affinity to Torpedo californica nACh-beta receptor assessed as photoincorporation at 1.7 uM by SDS-PAGE followed by fluorography analysis in presence of propofol; details: tested as the 3H-labelled form; method in brief: as §1
Tetronarce californica [7] = assay: Binding affinity to Torpedo californica nACh-delta receptor assessed as photoincorporation at 1.7 uM by SDS-PAGE followed by fluorography analysis in presence of phencyclidine; details: tested as the 3H-labelled form; method in brief: as §1
Tetronarce californica [8] = assay: Binding affinity to Torpedo californica nACh-delta receptor assessed as photoincorporation at 1.7 uM by SDS-PAGE followed by fluorography analysis in presence of tetracaine; details: tested as the 3H-labelled form; method in brief: as §1
Tetronarce californica [9] = assay: Binding affinity to Torpedo californica nACh-beta receptor assessed as photoincorporation at 1.7 uM by SDS-PAGE followed by fluorography analysis in presence of tetracaine; details: tested as the 3H-labelled form; method in brief: as §1
Tetronarce californica [10] = assay: Binding affinity to Torpedo californica nACh-alpha receptor assessed as increase photoincorporation at 1.7 uM by SDS-PAGE followed by fluorography analysis in presence of carbamylcholine and propofol; details: tested as the 3H-labelled form; method in brief: as §1
Tetronarce californica [11] = assay: Binding affinity to Torpedo californica nACh-alpha receptor assessed as decrease photoincorporation at 1.7 uM by SDS-PAGE followed by fluorography analysis in presence of carbamylcholine and phencyclidine; set-up: scale not given: the % may be the effect or the level left; details: tested as the 3H-labelled form; method in brief: as §1
Tetronarce californica [12] = assay: Binding affinity to Torpedo californica nACh-alpha receptor assessed as photoincorporation at 1.7 uM by SDS-PAGE followed by fluorography analysis in presence of carbamylcholine; details: tested as the 3H-labelled form; method in brief: as §1
Tetronarce californica [13] = assay: Binding affinity to Torpedo californica nACh-gamma receptor assessed as photoincorporation at 1.7 uM by SDS-PAGE followed by fluorography analysis in presence of tetracaine; details: tested as the 3H-labelled form; method in brief: as §1
[14] = Binding affinity to VDAC assessed as photoincorporation at 1.7 uM by SDS-PAGE followed by fluorography analysis; details: tested as the 3H-labelled form; method in brief: as §1
[15] = Binding affinity to Na+/K+ ATPase alpha assessed as photoincorporation at 1.7 uM by SDS-PAGE followed by fluorography analysis; details: tested as the 3H-labelled form; method in brief: as §1
[16] = target: T1, 43 kDa receptor-associated protein of the synapse (Homo sapiens) (UniProt Q13702); assay: Binding affinity to RAPsyn assessed as photoincorporation at 1.7 uM by SDS-PAGE followed by fluorography analysis; details: tested as the 3H-labelled form; method in brief: as §1
T1 sequence (whole entry): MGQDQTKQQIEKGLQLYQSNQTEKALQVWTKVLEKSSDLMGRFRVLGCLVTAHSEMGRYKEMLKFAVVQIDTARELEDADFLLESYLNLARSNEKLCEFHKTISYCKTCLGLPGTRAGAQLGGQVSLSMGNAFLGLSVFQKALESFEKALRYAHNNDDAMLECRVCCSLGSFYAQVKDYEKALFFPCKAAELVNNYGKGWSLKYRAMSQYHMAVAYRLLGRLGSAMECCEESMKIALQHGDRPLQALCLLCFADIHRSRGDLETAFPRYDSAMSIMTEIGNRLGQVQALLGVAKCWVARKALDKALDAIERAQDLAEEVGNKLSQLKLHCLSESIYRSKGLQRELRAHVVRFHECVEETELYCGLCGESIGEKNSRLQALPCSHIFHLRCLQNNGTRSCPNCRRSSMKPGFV

Tetronarce californica [17] = assay: Binding affinity to Torpedo californica nACh-delta receptor assessed as photoincorporation at 1.7 uM by SDS-PAGE followed by fluorography analysis; details: tested as the 3H-labelled form; method in brief: as §1
Tetronarce californica [18] = assay: Binding affinity to Torpedo californica nACh-gamma receptor assessed as photoincorporation at 1.7 uM by SDS-PAGE followed by fluorography analysis; details: tested as the 3H-labelled form; method in brief: as §1
Tetronarce californica [19] = assay: Binding affinity to Torpedo californica nACh-beta receptor assessed as photoincorporation at 1.7 uM by SDS-PAGE followed by fluorography analysis; details: tested as the 3H-labelled form; method in brief: as §1
[20] = Antagonist activity at Torpedo californica nACh receptor expressed in Xenopus oocytes assessed as inhibition of acetylcholine-induced current response; assay type: functional, cell-based; details: Tetronarce californica, Oocyte
Method in brief: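 Torpedo nACh receptor cRNA (2α:1β:1γ:1δ, ~25 ng) injected into Xenopus oocytes. Two-electrode clamp at −50 mV in ND96. Currents were evoked by 10 μM ACh (~EC20), then by ACh plus 1–100 μM drug for 15–20 s with ~3 min washes. Currents were normalized to the ACh response and fit to a logistic inhibition equation; 3 oocytes.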

[21] = target: T2, GABA-A receptor; alpha-1/beta-3/gamma-2 (Homo sapiens) (UniProt P14867+P18507+P28472); assay: Increase of [3H]-flunitrazepam binding to alpha1beta3gamma2 GABAA receptor expressed in HEK293S-TetR cells at >30 uM after 1 hr by liquid scintillation counting; assay type: cell-based
Method in brief: (§2)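 Membranes from HEK293S-TetR cells expressing α1β3γ2 GABAA receptors (200 μg protein) in 10 mM phosphate pH 7.4, 200 mM KCl, 1 mM EDTA. Incubated with 3 nM [3H]muscimol or 1.5 nM [3H]flunitrazepam plus drug for 1 h at 4°C. Nonspecific binding was set with 1 mM GABA or 1 mM flurazepam. Filtered onto PEI-treated filters, then scintillation-counted; triplicates.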

[22] = target: T2, GABA-A receptor; alpha-1/beta-3/gamma-2 (Homo sapiens); assay: Increase of [3H]-flunitrazepam binding to alpha1beta3gamma2 GABAA receptor expressed in HEK293S-TetR cells up to 400 uM after 1 hr by liquid scintillation counting; assay type: cell-based; method in brief: as §2
[23] = target: T2, GABA-A receptor; alpha-1/beta-3/gamma-2 (Homo sapiens); assay: Increase of [3H]-flunitrazepam binding to alpha1beta3gamma2 GABAA receptor expressed in HEK293S-TetR cells at 0.1 to 40 uM after 1 hr by liquid scintillation counting relative to control; assay type: cell-based; method in brief: as §2
[24] = target: T2, GABA-A receptor; alpha-1/beta-3/gamma-2 (Homo sapiens); assay: Increase of [3H]muscimol binding to alpha1beta3gamma2 GABAA receptor expressed in HEK293S-TetR cells after 1 hr by liquid scintillation counting relative to control; assay type: cell-based; method in brief: as §2
[25] = target: T3, GABA-A receptor; agonist GABA site (Homo sapiens) (UniProt P14867+P47870+P28472+P48169+P34903+P18505+P47869+P31644+Q16445); assay: Agonist activity at human alpha1beta2gamma2L GABAA receptor expressed in Xenopus oocytes assessed as potentiation of channel current response by two-electrode voltage clamp electrophysiology assay relative to control; assay type: functional, cell-based; details: Oocyte
[26] = target: T3, GABA-A receptor; agonist GABA site (Homo sapiens); assay: Agonist activity at human alpha1beta2gamma2L GABAA receptor expressed in Xenopus oocytes assessed as potentiation of GABA-induced current response at 6 uM by two-electrode voltage clamp electrophysiology assay relative to control; assay type: functional, cell-based; details: Oocyte
[27] = target: GABA-A receptor; agonist GABA site; assay: Agonist activity at human alpha1beta2gamma2L GABAA receptor expressed in Xenopus oocytes assessed as potentiation of channel current response by two-electrode voltage clamp electrophysiology assay; assay type: functional, cell-based; details: oocyte
[28] = target: T3, GABA-A receptor; agonist GABA site (Homo sapiens); assay: Agonist activity at human alpha1beta2gamma2L GABAA receptor expressed in Xenopus oocytes assessed as potentiation of GABA-induced current response at 100 uM by two-electrode voltage clamp electrophysiology assay relative to control; assay type: functional, cell-based; details: Oocyte
[29] = target: GABA-A receptor; agonist GABA site; assay: Agonist activity at human alpha1beta2gamma2L GABAA receptor expressed in Xenopus oocytes assessed as potentiation of GABA-induced current response by two-electrode voltage clamp electrophysiology assay; assay type: functional, cell-based; details: oocyte
Xenopus laevis = assay: Anesthetic activity in Xenopus laevis tadpoles assessed as loss of righting reflexes; assay type: functional, organism-based; details: Tadpole
Method in brief: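 Xenopus tadpoles in groups of 5 were held in 2.5 mM Tris HCl pH 7.4 under low light at seven concentrations from 1.0 to 20 μM, with ethanol ≤5 mM. Each animal was flipped every 10 min until a stable response, usually at 40 min. LoRR meant failure to right within 5 s. Only animals that recovered overnight were analysed. Quantal scores were fit to a logistic equation.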

[30] = Chemical stability of the compound in 0.01 M Tris-HCl buffer at pH 7.4 at 4 degC after 2.5 days; assay type: physicochemical; details: pH 7.4, 60 h
Method in brief: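 Held near saturation in buffer at 4°C for at least 2.5 days, then analysed by reverse-phase HPLC.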

[31] = Aqueous solubility of the compound in 0.01 M Tris-HCl buffer at pH 7.4; assay type: physicochemical
Tetronarce californica [32] = assay: Binding affinity to Torpedo californica nACh-beta receptor assessed as photoincorporation at 1.7 uM by SDS-PAGE followed by fluorography analysis in presence of phencyclidine; details: tested as the 3H-labelled form; method in brief: as §1
Tetronarce californica [33] = assay: Binding affinity to Torpedo californica nACh-gamma receptor assessed as photoincorporation at 1.7 uM by SDS-PAGE followed by fluorography analysis in presence of phencyclidine; details: tested as the 3H-labelled form; method in brief: as §1
[34] = Aqueous solubility of the compound in water

Compound: CC(C)c1cc(CCCC2(C)N=N2)cc(C(C)C)c1O
- Activity (Tetronarce californica [1]): < 20%
- Activity (Tetronarce californica [2]): < 20%
- Activity (Tetronarce californica [3]): < 20%
- Activity (Tetronarce californica [4]): < 20%
- Activity (Tetronarce californica [5]): < 20%
- Activity (Tetronarce californica [6]): < 20%
- Activity (Tetronarce californica [7]): < 20%
- Activity (Tetronarce californica [8]): < 20%
- Activity (Tetronarce californica [9]): < 20%
- Activity (Tetronarce californica [10]): 20%
- Activity (Tetronarce californica [11]): 20%
- Activity (Tetronarce californica [12]): 100%
- Activity (Tetronarce californica [13]): < 20%
- Activity [14]: Active
- Activity [15]: Active
- Activity [16]: Active
- Activity (Tetronarce californica [17]): Active
- Activity (Tetronarce californica [18]): Active
- Activity (Tetronarce californica [19]): Active
- IC50 [20]: 4 µM
- Activity [21]: Active
- Activity [22]: inactive
- fold change (FC) [23]: 1.6
- fold change (FC) [24]: 1.6
- Activity [25]: 10%
- fold change (FC) [26]: 9
- EC50 [27]: 15 µM
- fold change (FC) [28]: 20
- EC50 [29]: 4.5 µM
- EC50 (Xenopus laevis): 3.2 µM
- Stability [30]: Stable
- solubility [31]: 73 µM (≈ 20 µg/mL)
- Activity (Tetronarce californica [32]): < 20%
- Activity (Tetronarce californica [33]): < 20%

Compound: CC(C)c1cccc(C(C)C)c1O [PROPOFOL]
- IC50 [20]: 7.3 µM
- Activity [21]: inactive
- Activity [22]: inactive
- fold change (FC) [23]: 2
- fold change (FC) [24]: 2.4
- Activity [25]: 45%
- EC50 [27]: 50 µM
- EC50 [29]: 5.2 µM
- EC50 (Xenopus laevis): 2.2 µM
- solubility [34]: 1000 µM (≈ 178 µg/mL)
